From ChEMBL document CHEMBL1147606, “Synthesis and cytotoxicity of hydrophobic esters of podophyllotoxins” (Bioorg Med Chem Lett, 2004)

Assays:
Type in all cases: functional, cell-based
SK-MEL-28 = experiment: In vitro cytotoxicity against MEL-28 (human malign melanoma) neoplastic cell line
Method in brief: (§1)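 In vitro assay adapted from Bergeron's method. P-388 was grown as a suspension culture of a mouse lymphoid neoplasm. A-549, HT-29 and MEL-28 were grown as monolayer cultures. Dose–response curves were constructed, and IC50 values (nM) were calculated from them.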

A549 = experiment: In vitro cytotoxicity against the A-549 (human lung carcinoma) neoplastic cell line
HT-29 = experiment: In vitro cytotoxicity against the HT-29 (human colon carcinoma) neoplastic cell line; method in brief: as §1
P388 = experiment: In vitro cytotoxicity against the P-388 (from DBA/2 mouse) neoplastic cell line; method in brief: as §1

Compound | IC50 (SK-MEL-28; Homo sapiens, SK-MEL-28) [nM] | IC50 (A549; Homo sapiens, A549) [nM] | IC50 (HT-29; Homo sapiens, HT-29) [nM] | IC50 (P388; Mus musculus, P388) [nM] | IC50 (SK-MEL-28; sk-mel-28) [nM] | IC50 (A549; a549) [nM] | IC50 (HT-29; ht-29) [nM] | IC50 (P388; p388) [nM]
COc1cc([C@@H]2c3cc4c(cc3[C@H](OC(=O)Cc3ccccc3)[C@H]3COC(=O)[C@H]23)OCO4)cc(OC)c1OC | 188 | 188 | 188 | 188 | – | – | – | –
C=CC(=O)O[C@@H]1c2cc3c(cc2[C@@H](c2cc(OC)c(OC)c(OC)c2)[C@@H]2C(=O)OC[C@@H]21)OCO3 | 21 | 21 | 21 | 21 | – | – | – | –
COc1cc([C@@H]2c3cc4c(cc3[C@@H](OC(=O)/C=C/c3ccccc3)[C@H]3COC(=O)[C@H]23)OCO4)cc(OC)c1OC | 184 | 184 | 184 | 184 | – | – | – | –
C=CC(=O)O[C@H]1c2cc3c(cc2[C@@H](c2cc(OC)c(OC)c(OC)c2)[C@@H]2C(=O)OC[C@@H]21)OCO3 | 53 | 53 | 55 | 55 | – | – | – | –
COc1cc([C@@H]2c3cc4c(cc3[C@H](OC(=O)/C=C/c3ccccc3)[C@H]3COC(=O)[C@H]23)OCO4)cc(OC)c1OC | 9180 | 9180 | 9180 | 4590 | – | – | – | –
COc1cc([C@@H]2c3cc4c(cc3[C@@H](O)[C@H]3COC(=O)[C@@H]23)OCO4)cc(OC)c1OC | – | 12 | 24 | 12 | – | – | – | –
C=CC(=O)O[C@@H]1c2cc3c(cc2[C@@H](c2cc(OC)c(OC)c(OC)c2)[C@H]2C(=O)OC[C@@H]21)OCO3 | 213 | 213 | 213 | 213 | – | – | – | –
COc1cc([C@@H]2c3cc4c(cc3[C@H](OC(=O)c3ccccc3)[C@H]3COC(=O)[C@H]23)OCO4)cc(OC)c1OC | 1930 | 1930 | 1930 | 1930 | – | – | – | –
COc1cc([C@@H]2c3cc4c(cc3[C@@H](OC(=O)c3ccccc3)[C@H]3COC(=O)[C@H]23)OCO4)cc(OC)c1OC | 48 | 48 | 48 | 24 | – | – | – | –
C=CC(=O)O[C@H]1c2cc3c(cc2[C@@H](c2cc(OC)c(OC)c(OC)c2)[C@H]2C(=O)OC[C@@H]21)OCO3 | 213 | 213 | 213 | 213 | – | – | – | –
COc1cc([C@@H]2c3cc4c(cc3[C@@H](OC(=O)CC3CC5CCC3C5)[C@H]3COC(=O)[C@H]23)OCO4)cc(OC)c1OC (some centres undefined) | 454 | 454 | 454 | 454 | – | – | – | –
COc1cc([C@@H]2c3cc4c(cc3[C@@H](OC(=O)Cc3ccccc3)[C@H]3COC(=O)[C@H]23)OCO4)cc(OC)c1OC | 94 | 94 | 94 | 47 | – | – | – | –
COc1cc([C@@H]2c3cc4c(cc3[C@H](OC(=O)C3CC5C=CC3C5)[C@H]3COC(=O)[C@H]23)OCO4)cc(OC)c1OC (some centres undefined) | – | – | – | – | 468 | 468 | 468 | 468
COc1cc([C@@H]2c3cc4c(cc3[C@@H](OC(=O)C3CC5C=CC3C5)[C@H]3COC(=O)[C@H]23)OCO4)cc(OC)c1OC (some centres undefined) | 1120 | 1120 | 1120 | 1120 | – | – | – | –
CCCCCCC(=O)O[C@@H]1c2cc3c(cc2[C@@H](c2cc(OC)c(OC)c(OC)c2)[C@H]2C(=O)OC[C@@H]21)OCO3 | 190 | 190 | 190 | 190 | – | – | – | –
COc1cc([C@@H]2c3cc4c(cc3[C@H](OC(=O)C3CC5C=CC3C5)[C@H]3COC(=O)[C@@H]23)OCO4)cc(OC)c1OC (some centres undefined) | 19 | 19 | 19 | 19 | – | – | – | –
COc1cc([C@@H]2c3cc4c(cc3C(OC(=O)C3CC5C=CC3C5)[C@H]3COC(=O)C23)OCO4)cc(OC)c1OC (single isomer, unassigned) | – | – | – | – | 4 | 4 | 4 | 5
COc1cc([C@@H]2c3cc4c(cc3[C@H](O)[C@H]3COC(=O)[C@@H]23)OCO4)cc(OC)c1OC [AXL-1717] | – | 60 | 60 | 60 | – | – | – | –
COc1cc([C@@H]2c3cc4c(cc3[C@@H](O)[C@H]3COC(=O)[C@H]23)OCO4)cc(OC)c1OC [EPIPODOPHYLLOTOXIN] | – | 6000 | 6000 | 6000 | – | – | – | –
COc1cc([C@@H]2c3cc4c(cc3[C@@H](O[C@@H]3O[C@@H]5CO[C@@H](C)O[C@H]5[C@H](O)[C@H]3O)[C@H]3COC(=O)[C@H]23)OCO4)cc(OC)c1O [ETOPOSIDE] | 850 | – | 1700 | 170 | – | – | – | –
COc1cc([C@@H]2c3cc4c(cc3[C@H](O)[C@H]3COC(=O)[C@H]23)OCO4)cc(OC)c1OC [PODOFILOX] | – | 2900 | 2900 | 2900 | – | – | – | –
